Target: T1, Protein Tat (Human immunodeficiency virus type 1 group M subtype B (isolate HXB2), UniProt P04608)
T1 sequence (P04608 whole entry): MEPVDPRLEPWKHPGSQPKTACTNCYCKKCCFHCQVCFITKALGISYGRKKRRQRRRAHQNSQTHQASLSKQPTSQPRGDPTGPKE
Assay: Inhibition of HIV1 TAT transfected to human HeLa cells assessed as decrease in luminescence after 48 hrs by duel luciferase reporter gene assay
Summary of the method: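 HeLa cells stably carrying HIV-1 Tat and firefly luciferase on one bicistronic mRNA plus an HIV-1 LTR-renilla luciferase reporter. IC50 taken from dose-dependent fall in renilla luminescence (Tat-TAR function); firefly signal monitors Tat expression/cytotoxicity.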

SMILES | IC50 [µM]
C[C@@H](CN[C@H](CN[C@H](CN[C@H](CNCCC(N)=O)Cc1ccc(O)cc1)Cc1ccc(O)cc1)Cc1ccc(O)cc1)NC[C@H](Cc1ccc(O)cc1)NC[C@H](Cc1ccc(O)cc1)NC[C@H](Cc1ccc(O)cc1)NC[C@@H](N)Cc1ccc(O)cc1 | 0.9
NCCCC[C@@H](CN[C@H](CNCCC(N)=O)Cc1ccc(O)cc1)NC[C@H](Cc1ccc(O)cc1)NC[C@H](CCCCN)NC[C@H](Cc1c[nH]c2ccccc12)NC[C@@H](N)Cc1ccc(O)cc1 | 10
NCCCC[C@@H](CN[C@H](CNCCC(N)=O)Cc1ccc(O)cc1)NC[C@H](Cc1ccc(O)cc1)NC[C@H](CCCCN)NC[C@H](Cc1ccc(O)cc1)NC[C@@H](N)Cc1ccc(O)cc1 | 35
NC(=O)CCNC[C@H](Cc1ccc(O)cc1)NC[C@H](Cc1ccc(O)cc1)NC[C@@H](N)Cc1ccc(O)cc1 | 19
NCCCC[C@@H](CN[C@H](CN[C@H](CN[C@H](CNCCC(N)=O)Cc1ccc(O)cc1)Cc1ccc(O)cc1)Cc1ccc(O)cc1)NC[C@H](Cc1ccc(O)cc1)NC[C@@H](N)Cc1ccc(O)cc1 | 12
C[C@@H](CN[C@H](CN[C@H](CN[C@H](CNCCC(N)=O)Cc1ccc(O)cc1)Cc1ccc(O)cc1)Cc1ccc(O)cc1)NC[C@H](Cc1ccc(O)cc1)NC[C@@H](N)Cc1ccc(O)cc1 | 6
NC(=O)CCNC[C@H](Cc1ccc(O)cc1)NC[C@H](Cc1ccc(O)cc1)NC[C@H](Cc1ccc(O)cc1)NC[C@H](Cc1ccc(O)cc1)NC[C@@H](N)Cc1ccc(O)cc1 | 30

Source: BindingDB's records for doi:10.1016/j.bmcl.2009.10.078 (Niddk, 2009)
